NR2E3 ag-1 = NR2E3 (human) agonism; Q9Y5X4; GST-NR2E3/biotin-RetCOR TR-FRET, 1536-well; inhibition of corepressor binding, % at 4.78 µM; 320,000 compounds, 0.12% hits; AID 2300;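 active = percent inhibition above the cutoff of mean plus 3 SD of all tested compounds, set per screening campaign, cut at about 20% in these data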
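Material: NR2E3–RetCOR corepressor complex / Amount: 1.35 nM GST-NR2E3 / Medium: Tris pH 7.5 / Compound: single nominal compound dose of 4.8 µM / Incubation: 5 h at 4 °C / Technique: TR-FRET, Eu(K)-anti-GST donor, streptavidin-D2 acceptor, ex 340, em 617/671 nm / Read-out basis: percent loss of FRET ratio relative to control wells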
EP2 modulator = modulates human prostaglandin E2 receptor EP2 signaling; AID 940; 260,000 compounds, 0.83% hits; P43116; EP2-expressing cells, cAMP HTRF FRET, PGE2 co-stimulation; induction, % at 25 µM;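 active = compounds whose cAMP rise, as percent of the full-agonist control response, exceeds 60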;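 note: rat C6 glioma line stably carrying human EP2 under a CMV promoter; the protocol text gives 20 µM as final concentration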
Target sequence (P43116 whole entry, looked up): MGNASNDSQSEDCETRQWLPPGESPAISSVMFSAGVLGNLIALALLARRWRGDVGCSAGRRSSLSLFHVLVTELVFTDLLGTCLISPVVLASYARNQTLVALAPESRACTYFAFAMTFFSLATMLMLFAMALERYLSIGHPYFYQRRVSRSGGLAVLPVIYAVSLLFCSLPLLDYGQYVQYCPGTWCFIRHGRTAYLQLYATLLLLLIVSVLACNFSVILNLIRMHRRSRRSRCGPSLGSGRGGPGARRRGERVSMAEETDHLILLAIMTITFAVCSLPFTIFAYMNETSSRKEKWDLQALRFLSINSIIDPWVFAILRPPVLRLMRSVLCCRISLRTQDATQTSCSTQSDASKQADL
NR2E3 ag-2 = human photoreceptor-specific nuclear receptor agonism. inhibition of corepressor binding, % at 3.98 µM. Q9Y5X4. 360,000 compounds, 0.35% hits. AID 602229. CHO-S Gal4-NCOR/VP16-NR2E3 two-hybrid, luciferase;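 active = inhibition above the mean of all tested compounds plus 3 SD, cut at about 70% in these data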;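 note: higher means lower luciferase signal from less NR2E3 corepressor binding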
EP2 antag = blocks the human prostaglandin E2 receptor EP2. P43116. C6 glioma cells expressing human EP2, cAMP TR-FRET; cells stimulated with saturating PGE2. inhibition, % at 25 µM. 260,000 compounds, 0.52% hits. AID 1422;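 active = percent inhibition above 40 after rounding to a whole number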;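 note: rat C6 glioma host cells with rolipram phosphodiesterase inhibitor present; the protocol text gives 20 µM as final concentration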
GASC-1 inh = human JMJD2C demethylase inhibition | Q9H3R0 | GST-JMJD2C(1-420) H3K9me3 demethylation, DELFIA europium | inhibition, % at 2.35 µM | 330,000 compounds, 0.069% hits | AID 2099;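 active = more than half of a compound's replicate wells show inhibition beyond 50%, single wells judged on their own value; inconclusive = some, but no more than half, of replicates pass 50% inhibition; inactive = no replicate passes 50% inhibition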;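 note: signal counts dimethyl H3K9 product captured on neutravidin plate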
Furin inhibitor = inhibitors of human furin. P09958. purified furin, fluorogenic substrate cleavage. inhibition, % at 20 µM or 30 µM. 220,000 compounds, 0.061% hits; in the data active = inhibition above about 25%
Numbers stand for hits; – = inactive; ? = inconclusive; · = not tested or not shown. An excerpt weighted towards active compounds, which were near 1.3% of everything screened.

SMILES	NR2E3 ag-1	EP2 modulator	NR2E3 ag-2	EP2 antag	GASC-1 inh	Furin inhibitor
O=C1NC(=O)N(c2ccccc2)C(=O)/C1=C/C=C/c1ccco1	–	–	–	47	–	–
O=C1NC(=O)N(CCc2ccc(F)cc2)C(=O)/C1=C\C=C\c1ccccc1	·	–	–	–	·	–
Cc1cccc(N2C(=O)NC(=O)/C(=C/c3ccc([N+](=O)[O-])o3)C2=O)c1	–	–	·	–	55	–
CC1(C)N=C(N)N=C(N)N1c1cccc(C(=O)Nc2ccc(S(=O)(=O)F)cc2)c1	·	–	·	52	·	·
O=C1NC(=O)N(Cc2ccccc2)C(=O)/C1=C\C=C\c1ccco1	–	–	–	63	?	–
COc1cc2c(cc1/C=C/[N+](=O)[O-])OCO2	·	–	–	103	–	–
O=C(CN1C2CCC1CC(O)(c1ccco1)C2)NC(c1ccccc1)c1ccccc1 (centres undefined)	·	–	·	·	·	·
CCN(CCN(C)C)C(=O)Cc1c(C)nc(-c2ccccc2)nc1OC	·	–	·	–	·	·
Cc1ccc(N2C(=O)NC(=O)/C(=C\C=C\c3ccco3)C2=O)cc1C	–	–	–	88	–	–
O=C1NC(=O)N(Cc2ccco2)C(=O)/C1=C/C=C/c1ccco1	–	–	–	–	–	–
COc1ccc(C2=NCC(=O)N(CC(=O)N3CCCC3)c3sc(C)c(C)c32)cc1	·	–	·	–	·	·
C=CCN1C(=O)NC(=O)/C(=C/C=C/c2ccccc2)C1=O	·	–	–	129	–	–
C[C@@H]1CC[C@@H]2N(C1)C[C@@H]1[C@](O)([C@H](O)C[C@]3(O)[C@H]4CC[C@@H]5[C@]6(O)O[C@@]4(C[C@@]13O)[C@@]5(C)CC[C@H]6O)[C@@]2(C)O	·	–	·	48	·	·
C=CCN1C(=O)CN=C(c2ccc(F)cc2)c2c1sc1c2CCCC1	·	65	·	–	·	·
C#CCOc1ccc(CN2C3CCC2CC(O)(c2ccc(OC)cc2)C3)cc1OC (centres undefined)	·	–	·	–	·	·
Cc1ccc(N2C(=O)NC(=O)/C(=C\C=C\c3ccco3)C2=O)cc1	–	–	–	–	–	–
CN1C(=O)/C(=C/C=C/c2ccco2)C(=O)NC1=S	–	–	–	–	–	–
Cc1cccc(N2C(=O)NC(=O)/C(=C\C=C\c3ccco3)C2=O)c1	–	–	–	44	–	–
CSc1ccc2c(c1)c(CCN)c(C)n2Cc1ccccc1Cl	·	–	·	104	·	·
O=C1NC(=O)N(c2ccc3c(c2)OCO3)C(=O)/C1=C/c1cccs1	–	–	–	92	–	–
CN(CCc1ccccc1)Cc1nc2ccccc2c(=O)[nH]1	·	–	·	–	·	·
CCCC/C(C)=C/[C@@H](NP(=O)(c1ccccc1)c1ccccc1)c1ccccc1	–	64	–	–	–	–
CC(=O)O[C@H]1[C@@H]2[C@@H](OC(=O)Cc3ccccc3)[C@@H](C)C[C@]2(OC(C)=O)C(=O)/C(C)=C/[C@H]2[C@H](CC[C@@]13CO3)C2(C)C	·	–	·	–	·	·
COc1ccc(CN2C(=O)NC(=O)/C(=C/c3ccc([N+](=O)[O-])o3)C2=O)cc1	·	–	·	–	·	–
COc1cc(Br)cc(CN2CCN(C)CC2)c1O	–	–	–	–	59	–
SMILES	NR2E3 ag-1	EP2 modulator	NR2E3 ag-2	EP2 antag	GASC-1 inh	Furin inhibitor
CN(C)c1ccc(/C=C/C=C2/C(=O)NC(=O)N(c3ccccc3)C2=O)cc1	·	–	–	–	–	–
C[C@H]1CC[C@@H]2[C@@H](C)[C@H]3[C@H](C[C@H]4[C@@H]5CC=C6C[C@@H](O[C@@H]7O[C@H](CO)[C@H](O)[C@H](O[C@@H]8O[C@H](CO)[C@@H](O)[C@H](O)[C@H]8O)[C@H]7O[C@@H]7O[C@@H](C)[C@H](O)[C@@H](O)[C@H]7O)CC[C@]6(C)[C@H]5CC[C@]34C)N2C1	–	–	–	88	–	–
O=C1NC(=O)N(c2ccc3c(c2)OCO3)C(=O)/C1=C/c1ccsc1	–	–	–	–	?	–
COc1ccc(Nc2nc(CC(=O)N(C)CCN3CCCCC3)cs2)cc1	·	–	·	–	·	·
C[C@]12CC[C@@H]3[C@H](CCC4=CC(=O)CC[C@]43C)[C@]1(O)CC[C@@]2(O)C(=O)CO	·	–	·	55	·	·
Cc1ccc(-c2nc(C)sc2CC(=O)N(C)CCN(C)C)c(C)c1	·	–	·	–	·	·
C=CCc1cc(CN2C3CCC2CC(O)(c2nccn2C)C3)cc(OC)c1OC (centres undefined)	·	–	·	–	·	·

Assay outcomes from PubChem.
